Only some compounds are listed: those with a hit (about 2.8% of all), similar ones and a draw of the others.
PGE2 EP2 inh: human EP2 receptor antagonists, primary screen, TR-FRET cAMP, C6 glioma cells; inhibition, % at 25 µM; C6 glioma cells expressing human EP2; cells stimulated with saturating PGE2; Prostaglandin E2 receptor EP2 subtype (Homo sapiens), P43116; 260,000 compounds, 0.52% hits;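 active means percent inhibition above 40 after rounding to a whole number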;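 further: rat C6 glioma host cells with rolipram phosphodiesterase inhibitor present; the protocol text gives 20 µM as final concentration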
Target sequence (P43116 whole entry, looked up): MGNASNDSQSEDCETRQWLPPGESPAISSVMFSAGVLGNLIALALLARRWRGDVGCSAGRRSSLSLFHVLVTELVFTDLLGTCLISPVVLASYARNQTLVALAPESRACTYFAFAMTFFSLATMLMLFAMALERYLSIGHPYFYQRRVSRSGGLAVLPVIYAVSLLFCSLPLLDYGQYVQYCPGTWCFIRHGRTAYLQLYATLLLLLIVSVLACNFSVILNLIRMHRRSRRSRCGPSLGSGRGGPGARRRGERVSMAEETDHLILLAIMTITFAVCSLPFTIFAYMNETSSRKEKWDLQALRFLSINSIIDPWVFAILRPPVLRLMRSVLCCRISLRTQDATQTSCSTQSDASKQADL
NPY-Y2 antag: NPY-Y2 receptor antagonists, primary screen, cell-based | Neuropeptide Y receptor type 2 (Homo sapiens), P49146 | NPY-Y2 expressing cells, antagonist mode | inhibition, % at 2.7 µM | 140,000 compounds, 0.99% hits; in the data active means inhibition above about 17%;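 further: 0% = vehicle with agonist challenge and 100% = reference antagonist with challenge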
EP2 modulator: EP2 receptor modulators, cAMP readout, primary screen, cell-based, HTRF cAMP, PGE2 stimulation | EP2-expressing cells, cAMP HTRF FRET, PGE2 co-stimulation | induction, % at 25 µM | Prostaglandin E2 receptor EP2 subtype (Homo sapiens), P43116 | 260,000 compounds, 0.83% hits;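 active means compounds whose cAMP rise, as percent of the full-agonist control response, exceeds 60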;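 further: rat C6 glioma line stably carrying human EP2 under a CMV promoter; the protocol text gives 20 µM as final concentration; 100% = response of wells given 1 µM PGE2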
NPY-Y1 PAM-ag: NPY-Y1 receptor potentiators or agonists, primary screen, cell-based; activation, % at 3.6 µM; NPY-Y1 expressing cells, potentiator/agonist activation; AID 1304, 2008; 220,000 compounds, 0.37% hits; in the data active means activation above about 33%, passing the limit was not always enough;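 further: cells stimulated with NPY at EC10 then isoproterenol at EC100; 0% = low agonist plus stimulus and 100% = saturating agonist plus stimulus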
Target sequence (P25929 whole entry, looked up): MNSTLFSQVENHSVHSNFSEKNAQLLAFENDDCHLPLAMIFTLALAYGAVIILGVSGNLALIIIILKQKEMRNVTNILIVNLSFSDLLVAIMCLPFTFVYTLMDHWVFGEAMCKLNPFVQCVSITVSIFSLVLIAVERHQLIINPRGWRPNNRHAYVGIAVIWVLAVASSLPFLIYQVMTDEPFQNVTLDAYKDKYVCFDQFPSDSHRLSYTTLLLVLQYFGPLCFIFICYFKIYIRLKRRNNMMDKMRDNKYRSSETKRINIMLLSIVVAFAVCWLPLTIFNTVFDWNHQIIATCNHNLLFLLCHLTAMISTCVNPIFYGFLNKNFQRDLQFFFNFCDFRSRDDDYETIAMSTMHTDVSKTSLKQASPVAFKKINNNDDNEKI
NPY-Y1 antag: NPY-Y1 receptor antagonists, primary screen, cell-based; Neuropeptide Y receptor type 1 (Homo sapiens), P25929; HEK293-CNG Y1 cells, membrane potential fluorescence; NPY at EC95, then isoproterenol; inhibition, % at 3.6 µM; 200,000 compounds, 1% hits;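 active means inhibition above the campaign mean inhibition of all tested compounds plus 3 SD, cut at about 20% in these data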;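 further: 0% = DMSO wells given NPY plus isoproterenol and 100% = isoproterenol alone without NPY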
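Test system: HEK293 cells co-expressing NPY Y1 receptor and cyclic-nucleotide gated channel; Also added: NPY (25 nM), isoproterenol (1 µM), Ro 20-1724 (25 µM); Compound dosing: one concentration, 3.6 µM, in 0.4% DMSO; Timing: dye 3 h, compound 60 min room temperature, stimulation 45 min; Technique: Membrane-potential fluorescent dye readout.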
NPY2 pot ag: NPY-Y2 potentiators or agonists, primary screen, cell-based | Neuropeptide Y receptor type 2 (Homo sapiens), P49146 | cells expressing NPY-Y2, potentiator/agonist read-out | activation, % at 3.6 µM | 220,000 compounds, 0.45% hits | AID 1359, 2008; in the data active means activation above about 27%;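 further: cells stimulated with NPY near EC25 plus isoproterenol at EC100; 0% = vehicle plus submaximal agonist and 100% = vehicle plus saturating agonist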
NPY-Y2 confirm: NPY-Y2 potentiators or agonists, confirmation, cell-based; 450 compounds, 20% hits; cell-based NPY-Y2 potentiator/agonist assay; AID 1539, 2009; activation, % at 3.6 µM; shares compounds with NPY2 pot ag; in the data active means activation above about 33%
NPY-Y1 potentiator: NPY-Y1 potentiators or agonists, counter-screen for NPY-Y2 potentiator project, cell-based, fluorescence. shares compounds with NPY2 pot ag. Y1 HEK293-CNG cells, membrane potential fluorescence. 450 compounds, 20% hits. activation, % at 3.6 µM; in the data active means activation above about 45%;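 further: cells stimulated with submaximal NPY then isoproterenol with phosphodiesterase inhibitor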
NPY-Y1 agonist 2: NPY-Y1 direct agonists, selectivity assay for NPY-Y2 potentiator project, cell-based, fluorescence; shares compounds with NPY2 pot ag; HEK293 Y1-CNGC, membrane potential fluorescence, agonism; activation, % at 3.6 µM; 450 compounds, 37% hits; AID 1702, 2009;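 active means activation above the mean of DMSO-only control wells plus 3 SD, cut at about 18% in these data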;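 further: cells stimulated with 1 µM isoproterenol plus the PDE inhibitor Ro 20-1724; 0% = isoproterenol with DMSO and no NPY and 100% = 40 nM NPY; Y1 agonists lower the membrane potential dye signal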
CNGC inh: CNGC cAMP sensor activity inhibitors, counter-screen for NPY-Y2 potentiator project, cell-based, HEK293-CNG parental, membrane potential fluorescence; shares compounds with NPY2 pot ag; isoproterenol cAMP; inhibition, % at 3.6 µM; 450 compounds, 32% hits;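 active means inhibition above the control-well mean plus 3 SD of those wells, cut at about 22% in these data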;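 further: 0% = DMSO with isoproterenol and 100% = DMSO without isoproterenol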
NPY-Y2 ag 2: NPY-Y2 direct agonists, counter-screen for NPY-Y2 potentiator project, cell-based, fluorescence; shares compounds with NPY2 pot ag; HEK293 Y2/CNGC cells, membrane potential fluorescence, agonist mode; activation, % at 3.6 µM; 450 compounds, 56% hits;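 active means activation above the mean of solvent-only control wells plus 3 SD, cut at about 10% in these data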;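 further: cells stimulated by isoproterenol with no NPY added so direct agonism is tested; 0% = DMSO with isoproterenol alone and 100% = NPY at EC100 plus isoproterenol; agonism lowers probe fluorescence through less cAMP and CNG channel opening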
* hit, by the source's call; . = not tested or not shown.

SMILES	PGE2 EP2 inh	NPY-Y2 antag	EP2 modulator	NPY-Y1 PAM-ag	NPY-Y1 antag	NPY2 pot ag	NPY-Y2 confirm	NPY-Y1 potentiator	NPY-Y1 agonist 2	CNGC inh	NPY-Y2 ag 2
Cc1cccc(NC(=S)N(Cc2cc3cc(C)cc(C)c3[nH]c2=O)CC2CCCO2)c1 (centres undefined)	6	.	25	.	.	.	.	.	.	.	.
Oc1ccccc1Nc1nc(NCc2ccccc2)c2ccccc2n1	7	.	1	0	4	36*	47*	56*	45*	48*	45*
O=C(CSc1nc2sc3c(c2c(=O)[nH]1)CCCC3)c1ccc(Cl)cc1	11	.	-102	.	.	.	.	.	.	.	.
OC1(c2ccc(F)cc2)CSC(=Nc2cccnc2)N1Cc1ccco1 (centres undefined)	4	.	12	26	-11	34*	7	19	5	-2	7
O=C(c1ccccc1F)N1CCCc2cc(C(O)CN3CCCCC3)ccc21 (centres undefined)	10	.	-29	.	.	.	.	.	.	.	.
Cc1ccc(-c2csc3ncnc(Cl)c23)cc1	7	2	45	1	2	-1	.	.	.	.	.
COC(=O)c1ccc(NC(=O)CN(c2ccc(C)cc2)S(=O)(=O)c2c(C)nn(C)c2C)cc1	9	-6	3	41	-9	40*	24	36	48*	35*	36*
O=C(Nc1ccccc1)OC1CCC2CC1CCC2OC(=O)Nc1ccccc1 (centres undefined)	27	14	-79	40	5	31*	51*	72*	55*	38*	67*
COc1ccc2cc(-c3nc4cccc(C)n4c3NC(C)(C)C)c(=O)[nH]c2c1	17	.	11	.	.	.	.	.	.	.	.
CCC(=O)NC(c1ccc(C(C)C)cc1)c1cc(Cl)c2cccnc2c1O (centres undefined)	7	.	-11	.	.	.	.	.	.	.	.
CCC(C)c1ccc(NC(=O)c2nc3ncccn3n2)cc1 (centres undefined)	11	.	-13	.	.	.	.	.	.	.	.
CC(C)(C)N(Cc1cc2ccccc2[nH]c1=O)C(=O)c1cccnc1	16	-1	1	14	-2	85*	-1	0	0	1	1
CCOC(=O)C1=C(C)OC(N)=C(C#N)C1c1cc(SCC)oc1C (centres undefined)	3	.	45	13	-3	5	.	.	.	.	.
O=C(Nc1ccc(S(=O)(=O)Nc2nccs2)cc1)c1cc(-c2ccccc2Cl)nc2ccccc12	.	5	11	10	-2	34*	14	17	6	8	10
O=c1[nH][nH]c2ccccc2c1=O	12	.	-11	1	.	87*	2	6	-12	0	-3
CCN(CC)C(=O)c1sc2c(c1C)c(=O)n(-c1ccc(OC)cc1OC)c(=O)n2CC(=O)c1ccccc1	2	.	0	-16	0	-8	.	.	.	.	.
Cc1c(C(=O)NC(C)(C)CN2CCCC(C)C2)sc2ncn(C)c(=O)c12 (centres undefined)	6	.	-14	.	.	.	.	.	.	.	.
COc1ccc(N=c2cc(-c3ccc(OC)cc3)oc3ccccc23)cc1	-1	3	23	31	-2	30*	52*	74*	61*	53*	54*
COc1ccc(-n2nnnc2SCC(=O)NCCc2ccccc2)cc1OC	6	.	0	14	3	56*	-2	-4	-1	5	17*
NS(=O)(=O)c1ccc(N/N=C2/CCCCC2C2CCCCC2)c([N+](=O)[O-])c1 (centres undefined)	7	-4	52	42	2	39*	57*	61*	60*	41*	67*
O=C(N/N=C\c1ccc(Cl)cc1)C1=NOC2COC3(CCN(c4ccc([N+](=O)[O-])cc4)CC3)OCC12 (centres undefined)	3	.	2	13	.	45*	10	-13	16	8	27*
O=C1Nc2ccccc2N=C(c2ccccc2)c2ccccc21	12	.	-6	27	.	41*	6	19	9	14	-2
COc1cc(C(=O)NNC2=CC(=O)CC(C)(C)C2)cc(OC)c1OC	5	2	6	32	-1	44*	3	2	7	6	9
Cc1ccc(C2CC3CCC(C2)N3C(=O)c2ccc(OC3CSC3)cc2)cc1 (centres undefined)	.	.	-58	.	.	.	.	.	.	.	.
O=C(COc1ccc(S(=O)(=O)N2CCCC2)cc1)N1CCC(Cc2ccccc2)CC1	7	.	2	.	.	.	.	.	.	.	.
SMILES	PGE2 EP2 inh	NPY-Y2 antag	EP2 modulator	NPY-Y1 PAM-ag	NPY-Y1 antag	NPY2 pot ag	NPY-Y2 confirm	NPY-Y1 potentiator	NPY-Y1 agonist 2	CNGC inh	NPY-Y2 ag 2
COc1ccc(C(C(=O)NC2CCCCC2)N(Cc2ccco2)C(=O)c2cccs2)cc1 (centres undefined)	7	.	55	.	.	.	.	.	.	.	.
COc1ccc(NC(=O)C(=S)NC2CCCCC2)cc1	13	.	-7	24	2	31*	11	20	15	-12	-8
CCOc1ccc2[nH]c(=O)c(C(c3nnnn3C(C)(C)C)N3CCN(C)CC3)cc2c1 (centres undefined)	10	.	-45	.	.	.	.	.	.	.	.
CC(=O)C(=Nc1ccc(Cl)cc1Cl)NNc1cccc(Cl)c1	11	-9	-45	39	-7	33*	16	8	7	9	28*
Cc1ccc(NC(=O)C2C(=O)N(CCO)C3(C)CC2c2ccccc2O3)c(C)c1 (centres undefined)	9	.	16	.	.	.	.	.	.	.	.
CCc1nc(NCC(C)C)c(C#N)c2c1COC(C)(C)C2	14	-1	24	-8	-2	38*	-6	-8	-26	-14	-13
